# Compound activity (PubChem)
# MDM2 E3 inh = blocks human Mdm2 ubiquitin ligase activity. Q00987. cell-based MDM2 ubiquitination luciferase reporter, 2 h; 0 = plate control, 100 = twice control, blank-subtracted. signal enhancement, % at 5 µM. 0.11% of 210,000 active. AID 1230;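 active = signal enhancement of 30% or more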;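 note: luminescence tracks abundance of the self-degrading MDM2-luciferase fusion protein; higher signal means inhibition of MDM2 E3 ligase activity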
#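 Timing – 2 h compound exposure at 37 °C · Assay system – mammalian cells stably expressing self-ubiquitinating, self-degrading MDM2 E3–luciferase fusion · Amount – 2000 cells seeded into each well · Measure – % luminescence enhancement versus blank-corrected plate control mean · Measured by – SteadyLite luminescence, 15 min reagent step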
# DTT redox prof = compounds producing H2O2 with reducing agent – biochemical, NIH compound library profiling, artefact control for MLSCN library redox annotation, primary screen; DTT-dependent redox cycling H2O2, phenol red/HRP absorbance; 100% = 100 µM peroxide control, 0% = buffer; 0.03% of 200,000 active; activation, % at 10 µM; AID 878;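 active = activation of at least 50% relative to the plate's high and low controls in the primary single-dose screen; inactive = activation below 50%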;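 note: compound incubated with DTT at 0.8 mM final as the reducing agent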
# ROMK primary = modulators of human ROMK potassium channel | B-score at 10 µM | 2% of 130,000 active | AID 1918 | Tet-inducible ROMK, thallium flux fluorescence; actives lie on both sides | P48048;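 active = signal ratio slope over the read window, or its plate-corrected B-score, at least 3 SD from the plate mean, either direction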;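 note: B-score of the F/F0 ratio slope over 7 to 12 s after thallium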
# p97 inhibitor = human p97 ATPase inhibition | 0.42% of 220,000 active | inhibition, % at 8 µM | P55072 | AID 1481 | recombinant p97 ATPase, Kinase-Glo ATP luminescence, 3 h; in the data active = inhibition above about 15%
# Target sequence (P55072 whole entry, looked up): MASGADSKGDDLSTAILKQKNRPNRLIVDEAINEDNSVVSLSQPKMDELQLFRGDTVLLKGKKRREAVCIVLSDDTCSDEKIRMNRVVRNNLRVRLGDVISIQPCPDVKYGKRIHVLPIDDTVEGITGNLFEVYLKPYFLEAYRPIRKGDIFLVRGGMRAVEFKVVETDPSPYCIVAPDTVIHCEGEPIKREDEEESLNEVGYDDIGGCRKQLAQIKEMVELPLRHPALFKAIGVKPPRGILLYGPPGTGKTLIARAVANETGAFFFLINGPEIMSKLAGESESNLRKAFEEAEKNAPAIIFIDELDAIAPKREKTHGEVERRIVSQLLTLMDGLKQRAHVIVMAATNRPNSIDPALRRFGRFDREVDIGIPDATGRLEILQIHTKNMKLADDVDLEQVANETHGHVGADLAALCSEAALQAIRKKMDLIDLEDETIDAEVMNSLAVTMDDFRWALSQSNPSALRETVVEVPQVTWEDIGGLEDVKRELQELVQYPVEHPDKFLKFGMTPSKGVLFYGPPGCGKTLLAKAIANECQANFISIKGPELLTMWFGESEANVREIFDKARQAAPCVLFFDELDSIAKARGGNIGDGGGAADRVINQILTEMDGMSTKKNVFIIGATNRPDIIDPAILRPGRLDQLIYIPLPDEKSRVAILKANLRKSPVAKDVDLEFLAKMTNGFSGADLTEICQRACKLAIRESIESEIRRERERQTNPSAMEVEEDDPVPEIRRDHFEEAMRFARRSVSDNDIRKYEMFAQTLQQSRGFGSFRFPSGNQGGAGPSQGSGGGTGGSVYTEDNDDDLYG
# KCC2 mod = modulators of human KCC2 chloride dependent transport; KCC2 cells, thallium flux FluoZin-2 fluorescence; B-score of Tl+ flux slope (higher = more flux/activation; lower = inhibition) at 10 µM; 2.2% of 190,000 active; AID 1456;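 active = thallium flux slope and its plate-corrected score both differing from the plate sample mean at a set confidence after two filtering rounds, in either direction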;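 note: slope of fluorescence scaled to starting intensity during 10 to 20 s after thallium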
# PKD1 kinase inh = blocks activity of human protein kinase D1. PKD1 kinase fluorescence polarization assay. inhibition, % (concentration not given with the values). 0.056% of 200,000 active. AID 797; in the data active = inhibition above about 50%
# KCC2 secondary = confirmation of human KCC2 transport modulators; shares compounds with KCC2 mod; HEK293-KCC2, thallium flux, FluoZin2 fluorescence; stronger effect = higher value; normalised thallium flux (F/F0 slope) at 10 µM; 15% of 3,700 active;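 active = thallium flux slope above the same plate's solvent-only control mean plus 3 SD; inconclusive = the two replicate wells disagree; inactive = no significant difference from solvent-only control wells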
# KCC2 bumet counter = thallium flux persisting under bumetanide in KCC2 cells, counter-screen secondary assay | normalized thallium flux at 10 µM | 49% of 3,700 active | HEK293-KCC2 + bumetanide/ouabain, thallium flux FluoZin2; stronger effect = higher value | shares compounds with KCC2 mod | AID 1714;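 active = thallium entry rate above the same plate's blocked-transporter control wells by more than 3 SD; inconclusive = the two repeat wells disagree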;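 note: raw slope of fluorescence over initial fluorescence between 10 and 20 s after thallium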
# KCC2 sec2 = KCC2 (human) modulation, second secondary assay | AID 1715 | shares compounds with KCC2 mod | 23% of 3,700 active | HEK293-KCC2, thallium flux FluoZin2 fluorescence; actives lie on both sides; F/F0 rise rate, 10–20 s post-thallium | normalized thallium flux at 10 µM;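 active = thallium flux slope more than 3 SD above or below the plate's solvent-only control mean, mostly below; inconclusive = the two repeat wells disagreed; inactive = no significant shift from solvent-only controls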
# HEK293 Tl flux = parental HEK flux effect, counter-screen; shares compounds with KCC2 mod; HEK293 parental cells, thallium flux FluoZin2, ouabain; baseline-ratio fluorescence slope, 10–20 s after thallium; thallium flux rate (normalised fluorescence) at 10 µM; 46% of 3,700 active;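 active = thallium flux rate significantly above the same plate's solvent-only control wells, beyond their mean plus 3 SD; inconclusive = the two replicate wells gave conflicting results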
# KCC2 retest ouab = confirmation of human KCC2 modulators with ouabain; 48% of 3,700 active; shares compounds with KCC2 mod; HEK293-KCC2, thallium flux FluoZin2 fluorescence; bidirectional: low = inhibitor, high = activator; raw Tl+ flux slope (below DMSO = inhibition, above = activation) at 10 µM;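 active = thallium flux slope beyond 3 SD from same-plate DMSO control mean in most replicates, usually higher, sometimes lower; inconclusive = repeat tests gave conflicting results; inactive = no significant difference from controls in most replicates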;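 note: slope of initial-normalized fluorescence between seconds 10 and 20 after thallium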
# HEK293 Tl flux2 = acts in parental HEK cells, second KCC2 counter-screen | 33% of 3,700 active | HEK293 parental, thallium flux FluoZin-2 fluorescence slope | thallium flux slope at 10 µM | shares compounds with KCC2 mod | AID 1718;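 active = thallium flux slope above the same plate's solvent-control mean plus 3 SD in both duplicate wells; inconclusive = duplicate wells that disagreed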;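 note: run without ouabain in cells lacking the KCC2 cotransporter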
# Hits are given with their value; i = inactive; ? = inconclusive; nt = no result given. Rows were chosen to be rich in hits. Some 3.4% of all compounds tested hit in one or more screens of this group.
SMILES,MDM2 E3 inh,DTT redox prof,ROMK primary,p97 inhibitor,KCC2 mod,PKD1 kinase inh,KCC2 secondary,KCC2 bumet counter,KCC2 sec2,HEK293 Tl flux,KCC2 retest ouab,HEK293 Tl flux2
Cc1cc(C(=O)OCC(=O)Nc2ccc(S(N)(=O)=O)cc2)c2ccccc2n1,i,i,i,i,i,i,nt,nt,nt,nt,nt,nt
Cn1cnc([N+](=O)[O-])c1NCc1ccccc1,i,nt,nt,i,-4,nt,i,i,0.024,i,?,i
O=C(Cn1cnc2c(cnn2-c2ccc(Cl)cc2)c1=O)N1CCN(c2ccccc2)CC1,i,i,i,i,i,i,nt,nt,nt,nt,nt,nt
COc1ccccc1NC(=O)CNc1ccc(F)c(Cl)c1,i,i,nt,i,i,i,nt,nt,nt,nt,nt,nt
Cc1ccc(C)c(S(=O)(=O)N2CCN(CC(=O)N3CCc4ccccc4C3)CC2)c1,i,i,i,i,-4.1,i,i,i,i,i,0.022,?
O=C(NC(=S)Nc1ccccc1N1CCCC1)c1cccc(F)c1,i,i,i,i,39,i,i,0.062,0.043,0.027,0.046,0.028
Cc1ccc(CSc2ncnc3c2cnn3-c2ccccc2)cc1,i,i,nt,i,i,i,nt,nt,nt,nt,nt,nt
N#Cc1nc(-c2ccc(F)cc2)oc1N1CCCC1,i,i,i,i,-5.7,i,i,i,i,i,i,i
C=CCNC(=S)NNC(=O)c1csc(CC)c1,i,i,i,i,i,i,nt,nt,nt,nt,nt,nt
CSc1ccccc1NC(=S)N/N=C/c1cccn1Cc1cccc(C)c1,nt,i,i,i,nt,i,nt,nt,nt,nt,nt,nt
O=[N+]([O-])c1ccc2nc(/C=C/c3ccc(Cl)cc3)[nH]c2c1,i,i,nt,i,-4.5,i,i,i,i,i,?,i
O/N=C\c1cccn1-c1ccc(Br)cc1,i,i,i,i,nt,i,i,i,i,i,i,i
CC(=O)Nc1ccc(S(=O)(=O)N2CCN(c3cnn(C)c(=O)c3Cl)CC2)cc1,i,i,i,i,i,i,nt,nt,nt,nt,nt,nt
CC(C)(C)c1csc(NNC(=O)c2ccc(Cl)cc2)n1,i,nt,i,i,24,nt,i,0.03,i,0.037,0.032,0.014
O=C1CN(C(=O)c2cc3ccccc3oc2=O)C(c2ccccc2)c2cc(F)ccc2N1 (centres undefined),nt,i,i,i,i,i,nt,nt,nt,nt,nt,nt
O=C1c2cccc3cccc(c23)C(=O)N1OS(=O)(=O)c1ccc(Br)cc1,i,i,nt,i,i,i,nt,nt,nt,nt,nt,nt
Cc1c(Cl)cccc1-n1c(SCC(=O)NCc2cccs2)nnc1-c1ccncc1,i,i,nt,i,i,i,i,i,i,0.00974,i,i
COc1ccc(C(=O)C(c2ccccc2)N2CCOCC2)cc1 (centres undefined),nt,i,i,i,nt,i,nt,nt,nt,nt,nt,nt
Oc1c(I)cc(I)c2cccnc12,nt,i,nt,i,78,i,i,0.078,i,0.044,0.084,0.013
CCC1CCCCN1C(=O)c1c[nH]c2ccc(S(=O)(=O)N(C)c3ccc(Cl)cc3)cc2c1=O (centres undefined),i,i,i,i,nt,i,i,?,?,i,i,i
